Laboratory results: ChEMBL document CHEMBL3272082, “Racemic diastereoisomers of 1-amino-2-hydroxycyclopentanecarboxylic acid” (J Med Chem, 1976)
Active and inactive are the calls of the source. The rule behind the calls is not given here.

Key:
Jensen sarcoma [1] = assay: Inhibition of growth of rat Jensen sarcoma cells assessed as new cells at 50 ug/ml after 72 hrs in presence of 50 ug/ml threonine and 26 ug/ml serine (reference value: 100%); assay type: functional; set-up: scale not given: the % may be the effect or the level left
Outline: (§1)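 Jensen sarcoma cells seeded at 400000 cells/flask in replicate flasks in McCoy's 7a medium with 10% fetal calf serum, gassed with 8% CO2–92% air, 37°, 24 hr, then counted for zero time. Medium replaced with fresh medium containing analog at 50 μg/ml, with threonine added as listed and serine in medium at 26 μg/ml. Medium renewed at 48 hr. New cells counted at 72 hr, expressed as % of control in normal medium.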

Escherichia coli [2] = assay: Antimicrobial activity against Escherichia coli 9723 assessed as growth inhibition up to 300 ug/ml; assay type: functional, organism-based
Outline: (§2)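 Microbial growth toxicity tested by typical microbial procedures; each isomer at concentrations up to 300 μg/ml.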

Enterococcus faecalis = assay: Antimicrobial activity against Streptococcus faecalis 8043 assessed as growth inhibition up to 300 ug/ml; assay type: functional, organism-based; outline: as §2
[3] = system: Leuconostoc mesenteroides; assay: Antimicrobial activity against Leuconostoc mesenteroides 10830 assessed as growth inhibition up to 300 ug/ml; assay type: functional; outline: as §2
[4] = Retardation factor of the compound in cyclohexylamine-water-methyl ethyl ketone-1-butanol at 1:2.5:5:5 ratio by paper chromatography; assay type: physicochemical; settings: buffer
Outline: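 Paper chromatography in cyclohexylamine–water–methyl ethyl ketone–1-butanol (1:2.5:5:5). Rf values compared with allothreonine and threonine run in the same system.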

Jensen sarcoma [5] = assay: Inhibition of growth of rat Jensen sarcoma cells assessed as new cells at 50 ug/ml after 72 hrs in presence of 18 ug/ml threonine and 26 ug/ml serine (reference value: 100%); assay type: functional; set-up: scale not given: the % may be the effect or the level left; outline: as §1
Jensen sarcoma [6] = assay: Inhibition of growth of rat Jensen sarcoma cells assessed as new cells at 50 ug/ml after 72 hrs in presence of 26 ug/ml serine (reference value: 100%); assay type: functional; set-up: scale not given: the % may be the effect or the level left; outline: as §1
Escherichia coli [7] = assay: Antimicrobial activity against Escherichia coli W assessed as growth inhibition up to 300 ug/ml; assay type: functional; outline: as §2
[8] = system: Lactiplantibacillus plantarum; assay: Antimicrobial activity against Lactobacillus arabinosus 8014 assessed as growth inhibition up to 300 ug/ml; assay type: functional, organism-based; outline: as §2
Jensen sarcoma [9] = assay: Inhibition of growth of rat Jensen sarcoma cells assessed as new cells at 50 ug/ml after 72 hrs in presence of 25 ug/ml threonine and 26 ug/ml serine (reference value: 100%); assay type: functional; set-up: scale not given: the % may be the effect or the level left; outline: as §1

Rf [4] | Structure (SMILES) | Activity (Jensen sarcoma [1]) [%] | growth inhibition (GI) (Escherichia coli [2]) | growth inhibition (GI) (Enterococcus faecalis) | growth inhibition (GI) [3] | Activity (Jensen sarcoma [5]) [%] | Activity (Jensen sarcoma [6]) [%] | growth inhibition (GI) (Escherichia coli [7]) | growth inhibition (GI) [8] | Activity (Jensen sarcoma [9]) [%]
0.38 | N[C@@]1(C(=O)O)CCC[C@@H]1O (relative stereo) | 68 | inactive | inactive | inactive | 69 | 12 | inactive | inactive | 
 | NC1(C(=O)O)CCCC1 [CYCLOLEUCINE] |  |  |  |  |  | 0 |  |  | 5
0.45 | N[C@@]1(C(=O)O)CCC[C@H]1O (relative stereo) | 68 | inactive | inactive | inactive | 68 | 12 | inactive | inactive | 
0.54 | C[C@@H](O)[C@H](N)C(=O)O [THREONINE] |  |  |  |  |  |  |  |  | 
0.41 | C[C@H](O)[C@H](N)C(=O)O |  |  |  |  |  |  |  |  | 
